ChEMBL document CHEMBL4152211, “Discovery of novel Methylsulfonyl phenyl derivatives as potent human Cyclooxygenase-2 inhibitors with effective anticonvulsant action: Design, synthesis, in-silico, in-vitro and in-vivo evaluation” (Eur J Med Chem, 2018)
The source made the active and inactive calls. No cut-off for these calls is given here.

How the values were obtained:
[1] = system: Rattus norvegicus; experiment: Toxicity in Wistar rat assessed as effect on potassium level at 200 mg/kg, po for 14 days; type: organism-based; details: in vivo, 336 h
[2] = system: Mus musculus; experiment: Anticonvulsant activity in Swiss albino mouse assessed as protection against subcutaneous pentylenetetrazole-induced seizures at 300 mg/kg, ip administered 4 hrs prior to PTZ challenge and measured after 30 mins; type: functional
In short: (§1)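 Male Swiss Albino mice (25–30 g), 6 per group, dosed i.p. with drugs in sterile saline, then challenged with PTZ 85 mg/kg s.c. (CD97), given at 10 ml/kg, 0.5 h or 4 h later. Each animal is observed singly for seizures. Protection is scored as protected/total animals.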

[3] = system: Rattus norvegicus; experiment: Toxicity in Wistar rat assessed as platelet level at 200 mg/kg, po for 14 days (reference value: 1119 +/- 142.9 10^3/mm3); type: organism-based; details: in vivo, 336 h
[4] = system: Rattus norvegicus; experiment: Toxicity in Wistar rat assessed as effect on uric acid level at 200 mg/kg, po for 14 days; type: organism-based; details: in vivo, 336 h
In short: (§2)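 Normal Wistar rats are given 200 mg/kg orally for 14 days, with vehicle-treated controls. Serum liver markers (SGOT, SGPT, ALP, total protein, total bilirubin) and renal markers (urea, creatinine, uric acid) are then measured, mean ± S.D.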

[5] = system: Rattus norvegicus; experiment: Toxicity in Wistar rat assessed as effect on SGPT level at 200 mg/kg, po for 14 days; type: organism-based; details: in vivo, 336 h; in short: as §2
[6] = system: Rattus norvegicus; experiment: Toxicity in Wistar rat assessed as effect on phosphorous level at 200 mg/kg, po for 14 days; type: organism-based; details: in vivo, 336 h
[7] = system: Mus musculus; experiment: Anticonvulsant activity in Swiss albino mouse assessed as protection against subcutaneous pentylenetetrazole-induced seizures at 100 mg/kg, ip administered 4 hrs prior to PTZ challenge and measured after 30 mins; type: functional; in short: as §1
[8] = system: Rattus norvegicus; experiment: Toxicity in Wistar rat assessed as effect on sodium level at 200 mg/kg, po for 14 days; type: organism-based; details: in vivo, 336 h
[9] = system: Rattus norvegicus; experiment: Toxicity in Wistar rat assessed as TLC level at 200 mg/kg, po for 14 days (reference value: 7.23 +/- 1 10^3/mm3); type: organism-based; details: in vivo, 336 h
[10] = system: Mus musculus; experiment: Anticonvulsant activity in Swiss albino mouse assessed as protection against subcutaneous pentylenetetrazole-induced seizures at 30 mg/kg, ip administered 0.5 hrs prior to PTZ challenge and measured after 30 mins; type: functional; in short: as §1
[11] = system: Rattus norvegicus; experiment: Toxicity in Wistar rat assessed as monocyte level at 200 mg/kg, po for 14 days (reference value: 2.67 +/- 0.58%); type: organism-based; details: in vivo, 336 h
[12] = molecular target: T1, Prostaglandin G/H synthase 1 (Ovis aries) (UniProt P05979); experiment: Inhibition of ovine COX1 at 10 uM using arachidonic acid as substrate preincubated for 5 mins followed by substrate addition and measured after 2 mins by ADPH probe-based fluorescence assay relative to control
T1 sequence (whole entry): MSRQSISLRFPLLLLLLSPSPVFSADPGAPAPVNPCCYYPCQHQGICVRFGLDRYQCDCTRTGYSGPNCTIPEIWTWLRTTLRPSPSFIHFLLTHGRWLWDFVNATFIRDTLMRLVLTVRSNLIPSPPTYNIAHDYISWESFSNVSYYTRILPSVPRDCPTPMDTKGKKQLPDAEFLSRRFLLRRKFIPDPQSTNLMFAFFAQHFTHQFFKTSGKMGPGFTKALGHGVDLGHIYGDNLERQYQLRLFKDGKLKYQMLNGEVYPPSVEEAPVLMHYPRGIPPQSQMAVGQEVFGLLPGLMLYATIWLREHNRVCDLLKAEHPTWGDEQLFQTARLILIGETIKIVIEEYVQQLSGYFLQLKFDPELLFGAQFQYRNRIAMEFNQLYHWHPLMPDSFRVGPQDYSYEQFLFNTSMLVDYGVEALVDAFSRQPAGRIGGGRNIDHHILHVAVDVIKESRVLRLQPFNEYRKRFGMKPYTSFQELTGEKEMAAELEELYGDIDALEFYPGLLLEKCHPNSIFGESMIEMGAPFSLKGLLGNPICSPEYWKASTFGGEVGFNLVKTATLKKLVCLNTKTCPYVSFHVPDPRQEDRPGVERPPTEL
In short: (§3)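 Kit assay in 100 mM Tris-HCl pH 8.0. Enzyme, heme and inhibitor (DMSO stocks) are incubated 5 min at room temperature. ADPH is added, then arachidonic acid starts the reaction. After 2 min, fluorescence is read at ex 535/em 590 nm. Percent inhibition is taken versus the 100% activity well, background wells included. IC50 is derived from percentage inhibition, mean of three independent experiments.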

[13] = molecular target: T2, Prostaglandin G/H synthase 2 (Homo sapiens) (UniProt P35354); experiment: Inhibition of human recombinant COX2 at 10 uM using arachidonic acid as substrate preincubated for 5 mins followed by substrate addition and measured after 2 mins by ADPH probe-based fluorescence assay relative to control; in short: as §3
T2 sequence (whole entry): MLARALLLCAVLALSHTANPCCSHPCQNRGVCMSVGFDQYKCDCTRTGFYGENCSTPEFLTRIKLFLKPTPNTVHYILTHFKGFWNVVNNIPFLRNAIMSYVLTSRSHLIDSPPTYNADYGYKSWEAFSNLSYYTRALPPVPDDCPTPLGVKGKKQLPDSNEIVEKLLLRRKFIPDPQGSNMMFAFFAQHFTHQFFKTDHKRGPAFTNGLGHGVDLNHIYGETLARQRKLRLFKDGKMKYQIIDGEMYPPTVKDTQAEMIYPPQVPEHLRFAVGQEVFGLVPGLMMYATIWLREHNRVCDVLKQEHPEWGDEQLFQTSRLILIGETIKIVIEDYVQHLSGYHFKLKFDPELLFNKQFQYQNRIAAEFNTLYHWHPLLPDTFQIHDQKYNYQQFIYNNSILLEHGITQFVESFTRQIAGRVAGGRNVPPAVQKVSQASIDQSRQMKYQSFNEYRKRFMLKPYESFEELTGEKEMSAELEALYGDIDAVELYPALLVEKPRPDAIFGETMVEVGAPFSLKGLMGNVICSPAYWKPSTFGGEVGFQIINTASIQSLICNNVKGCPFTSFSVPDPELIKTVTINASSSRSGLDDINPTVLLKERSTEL

[14] = system: Rattus norvegicus; experiment: Toxicity in Wistar rat assessed as RBC level at 200 mg/kg, po for 14 days (reference value: 8.19 +/- 0.648 10^6/mm3); type: organism-based; details: in vivo, 336 h
[15] = system: Rattus norvegicus; experiment: Toxicity in Wistar rat assessed as eosinophil level at 200 mg/kg, po for 14 days (reference value: 2.67 +/- 0.58%); type: organism-based; details: in vivo, 336 h

In the case of `Cc1ccc(NC(=S)NNC(=O)Nc2ccc(S(C)(=O)=O)cc2)cc1`, the Activity [1] is reported as “Non-Toxic”, the Activity [2] is reported as 83% and the Activity [3] is reported as 990 ×10³ /mm3. The Activity [4] was “Non-Toxic”, the Activity [5] was “Non-Toxic” and the Activity [6] was “Non-Toxic”. The Activity [7] was 83%, the Activity [8] was “Non-Toxic” and the Activity [9] was 6.25 ×10³ /mm3. The Activity [10] was 83%, the Activity [11] was 2.5% and the inhibition [12] was “inactive”. It also gave an inhibition [13] of 75%, an Activity [14] of 7.34 ×10⁶ /mm3 and an Activity [15] of 2.5%.
